Only some compounds are listed: those with a hit (about 4.8% of all), similar ones and a draw of the others.
ATG4B inh – inhibitors of human ATG4B cysteine protease; Q9Y4P1; ATG4B cleavage of LC3-PLA2, NBD-HPC fluorescence, 1 h; inhibition, % at 8.33 µM; 0.51% of 340,000 active; in the data active means inhibition above about 40%
Target sequence (Q9Y4P1 whole entry, looked up): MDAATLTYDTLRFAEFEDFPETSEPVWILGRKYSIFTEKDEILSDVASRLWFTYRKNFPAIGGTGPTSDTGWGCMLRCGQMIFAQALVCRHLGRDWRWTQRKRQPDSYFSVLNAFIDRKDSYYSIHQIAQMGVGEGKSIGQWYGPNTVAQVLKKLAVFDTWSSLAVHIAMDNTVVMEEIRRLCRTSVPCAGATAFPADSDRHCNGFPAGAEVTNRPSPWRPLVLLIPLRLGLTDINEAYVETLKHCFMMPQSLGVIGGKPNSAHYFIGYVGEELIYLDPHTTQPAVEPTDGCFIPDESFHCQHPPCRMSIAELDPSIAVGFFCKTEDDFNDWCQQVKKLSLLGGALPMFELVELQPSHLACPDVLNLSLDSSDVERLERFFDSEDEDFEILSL
NALP1 yeast inh – blocks the NALP1 inflammasome reconstituted in yeast | S. cerevisiae NALP1/ASC/caspase-1 growth, X-gal OD620, 72 h | inhibition, % at 10 µM | 0.61% of 280,000 active | AID 2071; in the data active means inhibition mostly above about 24%, no sharp cut-off; inactive means mostly below about 32%
UCH37 inh – human UCH37 deubiquitinating enzyme inhibition; Q9Y5K5; purified proteasome/UCH37, Ub-AMC cleavage fluorescence; inhibition, % (concentration not given with the values); 0.33% of 330,000 active; AID 588478;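 active means mean inhibition over replicate wells above about 20%, limit read from the data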;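 further: 0% = compound-free wells with enzyme and 100% = wells lacking proteasome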
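Material: Human UCH37 enzyme supplied as purified proteasome complex | Schedule: 30 min compound-proteasome preincubation then 25 min substrate reaction, room temperature | Detection: AMC fluorescence from Ub-AMC cleavage, excitation 355 nm, emission 460 nm | Benchmarks: Wells without proteasome as full block, compound-free enzyme plus substrate as uninhibited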
ALR inh – blocks human ALR sulfhydryl oxidase activity | inhibition, % (concentration not given with the values) | 3.8% of 290,000 active | AID 485317 | purified ALR, DTT oxidation, H2O2 HRP-luminol luminescence | P55789;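 active means mean replicate inhibition above about 79%, with every replicate also reaching it, limit read from the data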
NLRP3 yeast inh – inhibitors of NALP3 inflammasome in yeast; AID 2825; Yeast reconstituted NLRP3/ASC/caspase-1, beta-gal luminescence, 24 h; 0.39% of 330,000 active; inhibition, % at 10 µM;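 active means inhibition of 50% or more; inactive means inhibition below 50%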;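 further: plate controls were induced DMSO wells for no effect and uninduced yeast grown without galactose for full effect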
Calb FLC – C. albicans growth modulation with fluconazole. C. albicans CaCi-2 (fluconazole-resistant clinical isolate) + fluconazole, Alamar Blue growth, 48 h. growth inhibition, % (no concentration beside the values). 0.57% of 300,000 active;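 active means growth inhibition above about 58% in most replicates, limit read from the data, passing the limit was not always enough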;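 further: all wells also contain fluconazole at 8 µg/ml as a sub-toxic cotreatment; 0% = median of DMSO wells and 100% = median of geldanamycin control wells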
PLA2 ctr – counter-screen for ATG4B inhibitors: human phospholipase A2; shares compounds with ATG4B inh; purified PLA2, NBD-C6-HPC fluorescence, 45 min; inhibition, % at 8.33 µM; 66% of 1,600 active; AID 588402; in the data active means inhibition above about 50%
Target sequence (P04054 whole entry, looked up): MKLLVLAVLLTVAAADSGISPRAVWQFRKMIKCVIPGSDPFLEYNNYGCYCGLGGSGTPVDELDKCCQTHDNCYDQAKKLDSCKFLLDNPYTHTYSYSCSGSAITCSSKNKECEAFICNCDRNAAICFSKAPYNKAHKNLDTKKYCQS
An asterisk follows results filed as active.

What do the screens show for `C/C(C=NNC(=O)CSc1n[nH]c(=O)[nH]c1=O)=C\c1ccccc1`?
UCH37 inh: 5.1

Results for C[C@@]12CCC=C[C@H]1[C@H](c1ccccc1Br)N(Cc1ccccc1)C2=O ?
ATG4B inh: 47.5*; UCH37 inh: 4.7; PLA2 ctr: 79.1*

How did CC(CC(=O)Nc1ccc(C)c(Cl)c1)=NNC(=O)c1ccco1 do in these assays?
UCH37 inh: 4.7

What do the screens show for `CC12CN3CCN(CC(C3)C1=NNC(=O)Nc1ccccc1)C2`?
UCH37 inh: -2.3

What do the screens show for `COc1ccc(C2OC(=O)c3ccccc3S2)cc1` (configuration not stated)?
ATG4B inh: 53.9*; NALP1 yeast inh: -5.9; UCH37 inh: 1.9; ALR inh: 9.9; NLRP3 yeast inh: -4.9; Calb FLC: -0.5; PLA2 ctr: 54.0*

What do the screens show for `Cc1ccc(C=Nn2c(-c3ccc(Cl)cc3)n[nH]c2=S)o1`?
UCH37 inh: 2.8

What do the screens show for `NC(=O)C1Cc2ccccc2CN1C(=O)c1cc(C2CC2)nn1-c1ccccc1` (configuration not stated)?
ATG4B inh: 91.5*; UCH37 inh: -2.5; ALR inh: -1.9; NLRP3 yeast inh: 13.3; PLA2 ctr: 92.3*

Results for c1ccc(C2=Nc3c(ccc4ccccc34)C(c3ccncc3)=NN2)cc1 ?
ATG4B inh: 47.4*; NALP1 yeast inh: 7.1; UCH37 inh: 3.6; ALR inh: -2.1; NLRP3 yeast inh: 28.5; Calb FLC: -11.7; PLA2 ctr: 70.9*

Results for CCOC(=O)c1c(N=CC2=C(O)CCCC2=O)sc(C)c1C ?
UCH37 inh: 1.8

How did O=C(CSc1cccc2cccnc12)NN=Cc1ccc(O)cc1 do in these assays?
UCH37 inh: -5.0

Results for O=C(CC=NOCc1ccc([N+](=O)[O-])cc1)Nc1ccc(F)cc1F ?
UCH37 inh: 0.6

What do the screens show for `CCn1nc([N+](=O)[O-])c(C(C#N)c2nc3cc(C(F)(F)F)ccc3s2)c(Cl)c1=O` (configuration not stated)?
ATG4B inh: 98.7*; NALP1 yeast inh: 4.3; UCH37 inh: 10.6; ALR inh: 98.1*; NLRP3 yeast inh: 31.2; Calb FLC: 23.8; PLA2 ctr: 101.4*

How did CN1C(=O)CSc2ccc(NC(=O)NCc3ccc(F)cc3)cc21 do in these assays?
ATG4B inh: 64.2*; NALP1 yeast inh: -0.6; UCH37 inh: 1.6; ALR inh: -4.3; NLRP3 yeast inh: 4.0; Calb FLC: 4.0; PLA2 ctr: 79.4*

What do the screens show for `Cn1c(C=Nn2cnnc2)nc2ccccc21`?
UCH37 inh: -210.4

What do the screens show for `O=C(NN=Cc1ccc([N+](=O)[O-])cc1)c1ccc2nc[nH]c2c1`?
UCH37 inh: 7.6

What do the screens show for `NC(=O)C1Cc2ccccc2CN1C(=O)c1nn(Cc2ccccc2)c(=O)c2ccccc12` (configuration not stated)?
ATG4B inh: 40.9*; UCH37 inh: 2.4; ALR inh: 2.4; NLRP3 yeast inh: 6.3; PLA2 ctr: 61.0*

How did CCOc1cccc(-c2c(C(=O)NN=Cc3sccc3C)nnn2-c2nonc2N)c1 do in these assays?
UCH37 inh: 0.3

How did Cc1cccc(NC(=S)NC2CC3CCCC(C2)N3Cc2cccs2)c1C (configuration not stated) do in these assays?
ATG4B inh: 48.9*; NALP1 yeast inh: -0.8; UCH37 inh: 2.4; ALR inh: 6.2; NLRP3 yeast inh: 16.3; Calb FLC: -12.7; PLA2 ctr: 58.8*

How did CCOc1ccccc1C(=O)N/N=C/c1coc2ccc(C)cc2c1=O do in these assays?
ATG4B inh: 64.9*; NALP1 yeast inh: -7.7; ALR inh: 72.3; NLRP3 yeast inh: 7.3; Calb FLC: -20.5; PLA2 ctr: 75.7*

Results for Cc1ccc(OCc2nnc(SCC(=O)c3cccs3)n2-c2ccccc2)cc1C ?
ATG4B inh: 61.9*; NALP1 yeast inh: 7.0; UCH37 inh: -0.2; ALR inh: -1.0; NLRP3 yeast inh: 11.4; Calb FLC: 4.8; PLA2 ctr: 78.4*

What do the screens show for `CCOC(=O)c1c(N=CC2=C(O)CC(C)(C)CC2=O)sc2c1CCCC2`?
UCH37 inh: -2.3

Results for O=C(NN=Cc1ccc2c(c1)OCO2)C(=O)Nc1cccc(Cl)c1 ?
UCH37 inh: -8.8

How did Cc1nc2scc(-c3ccco3)c2c(=O)n1N=CN(C)C do in these assays?
UCH37 inh: -0.2

How did CC(=O)Oc1ccc(-c2cc3ccccc3oc2=O)cc1 do in these assays?
ATG4B inh: -9.2; UCH37 inh: -62.8; ALR inh: -3.3; NLRP3 yeast inh: 19.7; Calb FLC: -1.8

How did CC(C)OC(=O)[C@H]1[C@H](c2ccc(Cl)cc2)[C@@](C#N)(C(N)=O)[C@@H]2C=CC(C(N)=O)=CN21 do in these assays?
ATG4B inh: 63.8*; NALP1 yeast inh: 10.7; UCH37 inh: 3.2; PLA2 ctr: 74.1*

How did Cc1ccnn1CC(=O)NN=Cc1c[nH]c2ccccc12 do in these assays?
UCH37 inh: 6.0

What do the screens show for `Cc1ccc(CN2CCN(N=Cc3ccc(Cl)c([N+](=O)[O-])c3)CC2)cc1`?
UCH37 inh: 8.2

How did N#CC1=C(S)N(c2ccccc2)C(c2ccc(-c3ccccc3Cl)o2)NC1=O (configuration not stated) do in these assays?
ATG4B inh: 65.6*; NALP1 yeast inh: 29.1; UCH37 inh: 10.6; ALR inh: 56.3; NLRP3 yeast inh: 12.6; Calb FLC: 0.6; PLA2 ctr: 73.6*

How did NC(=O)c1ccc(NCC2COc3ccccc3O2)c([N+](=O)[O-])c1 (configuration not stated) do in these assays?
ATG4B inh: 81.8*; NALP1 yeast inh: 10.3; UCH37 inh: 0.3; ALR inh: -1.6; NLRP3 yeast inh: 17.2; Calb FLC: 27.4; PLA2 ctr: 78.7*

What do the screens show for `CC(=NNC(=O)c1csc(C)c1C)c1ccc(Cl)s1`?
UCH37 inh: 1.6
